Screens from PubChem BioAssay.
CSN inh: inhibitors of CSN-mediated cullin deneddylation, primary screen, biochemical, fluorescence polarization, uHTS; Purified CSN, SCF-Nedd8-OG deneddylation; inhibition, % at 12.5 µM; 0.38% of 360,000 active;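 active = pattern-corrected inhibition above about 35%, with an unprinted fluorescence ratio check between 0.5 and 1.5, limit read from the data, passing the limit was not always enough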
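Schedule: reaction 90 min, room temperature / Assay system: HEK293T-derived human Csn5 enzyme / Input: Csn5 at 0.24 nM final / Measure: inhibition of Csn5 cleavage, % / Control set: substrate-only high control, full reaction low control / Technique: fluorescence polarization of the substrate / Buffer or medium: Tris/NaCl/DTT buffer, pH 7.5 / Reagent: SCFSkp2-Nedd8OG substrate at 10 nM final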
LANA-H2A inh: blockers of LANA interaction with H2A/H2B – biochemical, FP readout, HTS, primary screen. 0.6% of 320,000 active. inhibition, % (test concentration not listed). cell-free LANA-H2A/H2B peptide, fluorescence polarization. Protein LANA1 (Human herpesvirus 8 type P (isolate GK18)), Q9QR71; in the data active = inhibition mostly above about 10%, no sharp cut-off; inactive = mostly below about 6.7%
HNF4A DNA FP: change in binding of human HNF4A to DNA, primary screen, biochemical, fluorescence polarization, FITC-DNA; activity change, % at 10 µM; Hepatocyte nuclear factor 4-alpha (Homo sapiens), P41235; 1 h; 0.3% of 360,000 active; AID 1224865, 2016; in the data active = activity change above about 30%, passing the limit was not always enough
EBNA-1 inhibitor: EBNA-1 DNA-binding inhibitors, primary screen, biochemical, fluorescence polarization | inhibition, % at 14.8 µM | 0.34% of 300,000 active | AID 1950, 2009; in the data active = inhibition above about 28%
A1 inh: caspase 3/7 activation in MEF A1-2A-BIM cells, primary screen, A1 inhibitor project, cell-based, luminescence, HTS. Caspase-Glo 3/7 luminescence, 3 h; percent of clofoctol response, vehicle zero. 0.066% of 330,000 active. AID 2462, 2010. caspase activation, % (no concentration beside the values);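 active = over half of replicate activation scores above 10%, or exactly half above 10 with the replicate mean above 10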
ZTA counter: counter-screen for EBNA-1 inhibitors: inhibitors of Epstein-Barr virus ZTA. P03206. 0.15% of 320,000 active. inhibition, % at 11 µM. ZTA-DNA binding, fluorescence polarization. AID 2234; in the data active = inhibition above about 33%
Numbers stand for hits; n = inactive; x = no result given. Rows were chosen to be rich in hits. Some 1.5% of all compounds tested hit in one or more screens of this group.

SMILES	CSN inh	LANA-H2A inh	HNF4A DNA FP	EBNA-1 inhibitor	A1 inh	ZTA counter
Cc1ccc(S(=O)(=O)CCC(=O)OCC(=O)NC(C)c2ccccc2)cc1 (stereo not drawn)	n	183	n	x	n	n
CCCOc1ccc(C2/C(=C(/O)c3ccc(F)cc3)C(=O)C(=O)N2CCCN(C)C)cc1 (stereo not drawn)	38.8	n	n	n	n	n
COCCN(C(=O)c1cc(-c2ccco2)nc2ccccc12)c1c(N)n(Cc2ccccc2)c(=O)[nH]c1=O	37	n	n	x	n	x
CCOCCCN(C(=O)c1snc(C(N)=O)c1N)C(C(=O)NC1CCCC1)c1ccc(O)cc1 (stereo not drawn)	n	n	n	n	n	n
COc1ccc(C=O)c(OC)c1	n	12	n	n	n	n
CCN(C[C@H]1N[C@@](Cc2ccccc2)(C(=O)OC)[C@H]2C(=O)N(C)C(=O)[C@@H]12)S(=O)(=O)c1ccc(OC(F)(F)F)cc1	n	n	n	x	n	x
CC(=O)c1ccc(N2CCN(S(=O)(=O)c3cn(C)cn3)CC2)cc1	n	8.8	n	n	n	n
CC(=O)OCCn1c(C)[n+](CCOC(C)=O)c2cc(Cl)c(Cl)cc21	n	n	n	n	n	n
CC(OC(=O)c1cc(=O)[nH]c2ccccc12)C(=O)Nc1ccccc1F (stereo not drawn)	n	n	n	n	n	n
Oc1ccccc1-c1cc(-c2ccco2)[nH]n1	n	n	n	n	n	n
COc1ccc(NC(=O)CSc2nnc(-c3cccs3)n2N)cc1S(N)(=O)=O	n	n	n	x	n	x
CC(C)c1cc(C(=O)Nc2cc(Cl)ccc2O)no1	n	12.6	n	n	n	n
COc1ccc(-n2nc3c(N4CCC(C(=O)NCc5ccccc5C)CC4)nnc(C)c3c2C)cc1	117	n	n	n	n	n
CCc1ccc2c(CN3CCC(C(=O)OC)CC3)cc(=O)oc2c1	n	n	84	n	n	n
O=C(NC1CC1)c1ccc(-n2cccc2)cc1	n	99	n	n	n	n
CCCCN1CC(C)(C)[C@H](CC(=O)NC)C1=O	n	x	n	x	x	x
O=C(CN1C(=O)NC(Cc2c[nH]c3ccccc23)C1=O)Nc1cccc(S(=O)(=O)N2CCOCC2)c1 (stereo not drawn)	n	25	n	n	n	n
COC(=O)c1cn(CC(=O)Nc2ccc(F)cc2)c2ccccc12	n	12	n	n	n	n
O=[N+]([O-])c1cccc(/C=N\N2CCN(Cc3ccccc3Cl)CC2)c1	n	n	42	n	n	n
CNc1ccc2c3c(cccc13)C(=O)N(C)C2=O	n	88.3	n	n	n	n
COCCOC(=O)C1=C(C)N(c2ccccc2)C(=S)NC1c1ccccc1C(F)(F)F (stereo not drawn)	n	35	n	n	n	n
COC(=O)CC1C(=O)NCCN1C(=O)c1oc2c(C)c(C)ccc2c1C (stereo not drawn)	n	x	n	x	x	x
CCc1ccc(OCC(=O)Nc2ccc(S(=O)(=O)N3CCCC3)cc2)c(Br)c1	n	n	n	n	n	n
CCCCNC(=O)C1CCN(C(=O)C2CCN(S(=O)(=O)c3ccc(C)cc3)CC2)CC1	n	13	n	n	n	n
COc1ccc([C@H]2/C=C\CN(C(=O)C3CC3)[C@@H](C)C(=O)N2Cc2ccc(F)cc2)cc1	n	n	n	n	n	n
SMILES	CSN inh	LANA-H2A inh	HNF4A DNA FP	EBNA-1 inhibitor	A1 inh	ZTA counter
CCN(CC)c1ccc(N=Cc2cc(Br)ccc2O)cc1	n	n	n	126	n	184
COc1ccccc1/C=C/C=N/NC(=O)c1cc(-c2ccco2)[nH]n1	44.9	n	n	n	n	n
Cn1cc(/C=N\NC(=O)c2cccs2)c2ccccc21	n	17	n	n	n	n
CN(CC1COc2ccccc2O1)C(=O)c1cc(COc2c(F)cccc2F)on1 (stereo not drawn)	n	n	n	n	n	n
O=Cc1sc(N2CCOCC2)nc1-c1ccccc1	x	n	x	n	n	n
CCCc1cc(C(=O)N2CCCC(C(=O)c3cc(C)c(OC)c(C)c3)C2)n(C)n1 (stereo not drawn)	n	n	n	n	n	n
Cc1ccc(S(=O)(=O)NCC2CCC(C(=O)NCc3ccc4c(c3)OCO4)CC2)cc1 (stereo not drawn)	n	n	n	n	n	n
